# Reference: ChEMBL document CHEMBL4373687, “Introducing nitrogen atoms to amidoalkylindoles: potent and selective cannabinoid type 2 receptor agonists with improved aqueous solubility” (Medchemcomm, 2019)
# Key:
# [1] = target: T1, Cannabinoid receptor 2 (Homo sapiens, UniProt P34972); assay: Antagonist activity at human CB2-receptor expressed in CHO-K1 cells coexpressing G-alpha16 at 10 uM pre-incubated for 10 mins and later treated with 100 nM CB-receptor agonist, CP55940 by Fluo-4-AM dye based calcium mobilization assay; type: functional, cell-based
# In short: (§1)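 CHO-K1 cells stably co-expressing Gα16 and human CB1 or CB2, loaded with 2 μM fluo-4 AM in HBSS pH 7.4 at 37 °C for 45 min. Pre-incubated with compound for 10 min at room temperature, then CP55940 added at 100 nM. Peak calcium read over 60 s (ex 485/em 525 nm). Rimonabant positive control. Actives got eight-point curves in triplicate, sigmoidal fit for IC50.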
# [2] = target: T2, Cannabinoid receptor 1 (Homo sapiens, UniProt P21554); assay: Antagonist activity at human CB1-receptor expressed in CHO-K1 cells coexpressing G-alpha16 at 10 uM pre-incubated for 10 mins and later treated with 100 nM CB-receptor agonist, CP55940 by Fluo-4-AM dye based calcium mobilization assay; type: cell-based; in short: as §1
# [3] = target: T1, Cannabinoid receptor 2; assay: Agonist activity at human CB2-receptor expressed in CHO-K1 cells coexpressing G-alpha16 assessed as maximum efficacy by Fluo-4-AM dye based calcium mobilization assay relative to CP55940; type: functional, cell-based
# In short: (§2)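 CHO-K1 cells stably co-expressing Gα16 and human CB1 or CB2, seeded 24 h. Loaded with 2 μM fluo-4 AM in HBSS (with sulfinpyrazone, pH 7.4) at 37 °C for 45 min. Compound added and calcium fluorescence recorded (ex 485/em 525 nm). CP55940 positive control, DMSO negative control. Compounds with >50% activation at 10 μM got eight-point curves in triplicate, sigmoidal fit for EC50.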
# [4] = target: T1, Cannabinoid receptor 2; assay: Agonist activity at human CB2-receptor expressed in CHO-K1 cells coexpressing G-alpha16 at 10 uM by Fluo-4-AM dye based calcium mobilization assay; type: functional, cell-based; in short: as §2
# [5] = target: T1, Cannabinoid receptor 2; assay: Antagonist activity at human CB2-receptor expressed in CHO-K1 cells coexpressing G-alpha16 pre-incubated for 10 mins and later treated with 100 nM CB-receptor agonist, CP55940 by Fluo-4-AM dye based calcium mobilization assay; type: functional, cell-based; in short: as §1
# [6] = target: T2, Cannabinoid receptor 1; assay: Antagonist activity at human CB1-receptor expressed in CHO-K1 cells coexpressing G-alpha16 pre-incubated for 10 mins and later treated with 100 nM CB-receptor agonist, CP55940 by Fluo-4-AM dye based calcium mobilization assay; type: cell-based; in short: as §1
# [7] = target: T2, Cannabinoid receptor 1; assay: Agonist activity at human CB1-receptor expressed in CHO-K1 cells coexpressing G-alpha16 at 10 uM by Fluo-4-AM dye based calcium mobilization assay; type: cell-based; details: cho-k1, 10 µM; in short: as §2
# [8] = target: T2, Cannabinoid receptor 1; assay: Agonist activity at human CB1-receptor expressed in CHO-K1 cells coexpressing G-alpha16 by Fluo-4-AM dye based calcium mobilization assay; type: cell-based
# [9] = target: T1, Cannabinoid receptor 2; assay: Agonist activity at human CB2-receptor expressed in CHO-K1 cells coexpressing G-alpha16 by Fluo-4-AM dye based calcium mobilization assay; type: functional, cell-based
# [10] = target: T2, Cannabinoid receptor 1; assay: Agonist activity at human CB1-receptor expressed in CHO-K1 cells coexpressing G-alpha16 assessed as maximum efficacy by Fluo-4-AM dye based calcium mobilization assay relative to CP55940; type: cell-based; in short: as §2
# T2 sequence (P21554 whole entry): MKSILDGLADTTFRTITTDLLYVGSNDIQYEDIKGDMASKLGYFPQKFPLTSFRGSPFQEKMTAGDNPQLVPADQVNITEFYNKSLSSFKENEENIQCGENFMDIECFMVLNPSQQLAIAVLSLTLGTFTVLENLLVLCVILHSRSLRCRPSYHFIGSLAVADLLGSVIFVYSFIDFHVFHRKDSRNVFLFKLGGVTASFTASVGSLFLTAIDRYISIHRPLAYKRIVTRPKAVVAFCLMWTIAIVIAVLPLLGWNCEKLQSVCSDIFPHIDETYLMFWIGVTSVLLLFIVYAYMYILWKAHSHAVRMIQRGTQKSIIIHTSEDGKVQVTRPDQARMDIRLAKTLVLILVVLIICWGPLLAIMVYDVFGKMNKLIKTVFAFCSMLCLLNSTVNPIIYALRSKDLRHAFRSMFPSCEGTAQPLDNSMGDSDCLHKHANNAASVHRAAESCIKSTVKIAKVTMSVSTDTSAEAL
# T1 sequence (P34972 whole entry): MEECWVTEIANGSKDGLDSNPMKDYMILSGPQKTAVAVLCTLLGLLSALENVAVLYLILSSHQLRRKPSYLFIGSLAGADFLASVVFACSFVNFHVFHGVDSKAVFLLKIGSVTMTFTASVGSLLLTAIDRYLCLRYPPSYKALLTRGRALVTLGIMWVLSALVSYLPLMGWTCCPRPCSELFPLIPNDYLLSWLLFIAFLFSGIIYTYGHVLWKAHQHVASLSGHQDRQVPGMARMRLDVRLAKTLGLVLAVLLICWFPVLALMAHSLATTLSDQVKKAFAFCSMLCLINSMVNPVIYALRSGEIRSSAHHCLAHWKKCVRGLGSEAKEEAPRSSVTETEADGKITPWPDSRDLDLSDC
SMILES,inhibition [1] [%],inhibition at 10 µM [2] [%],Emax [3] [%],Activity [4] [%],IC50 ([5]; cho-k1),IC50 [6],Activity [7] [%],EC50 ([8]; cho-k1),EC50 ([9]; read-out: EC50) [nM],Emax [10] [%],EC50 ([8]; read-out: EC50) [nM],IC50 ([5]; read-out: IC50) [nM],EC50 ([9]; cho-k1)
O=C(NC12CC3CC(CC(C3)C1)C2)c1nc2ccccc2[nH]1,< 50,< 50,85.3,> 50,Not Active,Not Active,< 50,Not Active,520,,,,
CCCCCn1c(C(=O)NC23CC4CC(CC(C4)C2)C3)nc2ccccc21,< 50,< 50,62.2,> 50,Not Active,Not Active,< 50,Not Active,320,,,,
O=C(NC12CC3CC(CC(C3)C1)C2)c1nn(CCN2CCOCC2)c2ccccc12,< 50,< 50,85.3,> 50,Not Active,Not Active,> 50,,58,109,300,,
O=C(NC12CC3CC(CC(C3)C1)C2)c1cc2cccnc2n1CCN1CCOCC1,> 50,< 50,,< 50,,Not Active,> 50,,,88.4,650,78,Not Active
CCCCCn1c(C(=O)NC23CC4CC(CC(C4)C2)C3)cc2cccnc21,< 50,< 50,46.2,> 50,Not Active,Not Active,< 50,Not Active,920,,,,
O=C(NC12CC3CC(CC(C3)C1)C2)c1c[nH]c2cccnc12,< 50,< 50,,< 50,Not Active,Not Active,< 50,Not Active,,,,,Not Active
CCCCCn1cc(C(=O)NC23CC4CC(CC(C4)C2)C3)c2cccnc21,< 50,< 50,79.4,> 50,Not Active,Not Active,> 50,,32,39.1,740,,
CCCCCn1cc(C(=O)NC23CC4CC(CC(C4)C2)C3)c2cnccc21,> 50,< 50,,< 50,,Not Active,> 50,,,41,2100,260,Not Active
O=C(NC12CC3CC(CC(C3)C1)C2)c1cc2cnccc2n1CCN1CCOCC1,< 50,< 50,,< 50,Not Active,Not Active,< 50,Not Active,,,,,Not Active
CCCCCn1c(C(=O)NC23CC4CC(CC(C4)C2)C3)cc2ncccc21,< 50,< 50,50,> 50,Not Active,Not Active,< 50,Not Active,220,,,,
CCCCCn1c(C(=O)NC23CC4CC(CC(C4)C2)C3)cc2cnccc21,< 50,< 50,,< 50,Not Active,Not Active,< 50,Not Active,,,,,Not Active
CCCCCn1nc(C(=O)NC23CC4CC(CC(C4)C2)C3)c2ccccc21,< 50,< 50,58.5,> 50,Not Active,Not Active,> 50,,92,99.6,38,,
O=C(NC12CC3CC(CC(C3)C1)C2)c1cc2cccnc2[nH]1,< 50,< 50,40.7,> 50,Not Active,Not Active,< 50,Not Active,290,,,,
O=C(NC12CC3CC(CC(C3)C1)C2)c1cn(CCN2CCOCC2)c2cccnc12,< 50,< 50,,< 50,Not Active,Not Active,< 50,Not Active,,,,,Not Active
O=C(NC12CC3CC(CC(C3)C1)C2)c1cc2ncccc2n1CCN1CCOCC1,< 50,< 50,,< 50,Not Active,Not Active,< 50,Not Active,,,,,Not Active
O=C(NC12CC3CC(CC(C3)C1)C2)c1nc2ccccc2n1CCN1CCOCC1,> 50,< 50,,< 50,,Not Active,< 50,Not Active,,,,36,Not Active
O=C(NC12CC3CC(CC(C3)C1)C2)c1cc2ncccc2[nH]1,< 50,< 50,38,> 50,Not Active,Not Active,< 50,Not Active,590,,,,
O=C(NC12CC3CC(CC(C3)C1)C2)c1cc2cnccc2[nH]1,< 50,< 50,121,> 50,Not Active,Not Active,< 50,Not Active,2000,,,,
CCCCCn1cc(C(=O)NC23CC4CC(CC(C4)C2)C3)c2ncccc21,> 50,< 50,,< 50,,Not Active,> 50,,,48.2,180,12,Not Active
O=C(NC12CC3CC(CC(C3)C1)C2)c1c[nH]c2ccncc12,< 50,< 50,,< 50,Not Active,Not Active,< 50,Not Active,,,,,Not Active
O=C(NC12CC3CC(CC(C3)C1)C2)c1cn(CCN2CCOCC2)c2ccncc12,< 50,< 50,,< 50,Not Active,Not Active,< 50,Not Active,,,,,Not Active
O=C(NC12CC3CC(CC(C3)C1)C2)c1c[nH]c2ncccc12,> 50,< 50,,< 50,,Not Active,< 50,Not Active,,,,6500,Not Active
